In ChEMBL document CHEMBL1152233, “The identification of pyrazolo[1,5-a]pyridines as potent p38 kinase inhibitors” (Bioorg Med Chem Lett, 2008):
Each block holds one compound with its values, some of them ahead of it.

Experiments:
[1] = molecular target: Mitogen-activated protein kinase 14 (Homo sapiens, UniProt Q16539); assay: Inhibition of GST-fused p38alpha expressed in Escherichia coli
Summary of the method: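 GST-tagged p38 and MEK6 at the N-terminus, purified from E. coli. Reaction ran 60 min at rt, was EDTA-quenched, and was read with streptavidin SPA beads. IC50 was fitted from % inhibition against ±EDTA controls. Values are means of >2 experiments.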

[2] = Metabolic stability in dog liver S9 microsomal fraction assessed as parent compound turnover after 30 mins; assay type: ADME, subcellular, Canis lupus familiaris; details: read-out: Stability
Summary of the method: (§1)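 Test compound was incubated with liver S9 fraction (5 mg protein/mL) for 30 min. Read-out is % turnover of parent compound. Values are means of ≥2 incubations.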

[3] = Metabolic stability in rat liver S9 microsomal fraction assessed as parent compound turnover after 30 mins; assay type: ADME, subcellular; details: read-out: Stability; summary of the method: as §1
[4] = Volume of distribution at steady state in Lewis rat at 1 mg/kg, iv; assay type: ADME, organism-based; design: dose 1 mg/kg, route intravenous; details: in vivo, read-out: Vdss
[5] = AUC in Lewis rat at 1 mg/kg, iv; assay type: ADME, organism-based; design: dose 1 mg/kg, route intravenous; details: plasma
[6] = Half life in Lewis rat at 1 mg/kg, iv; assay type: ADME, organism-based; design: dose 1 mg/kg, route intravenous; details: in vivo
[7] = Clearance in Lewis rat at 1 mg/kg, iv; assay type: ADME, organism-based; design: dose 1 mg/kg, route intravenous; details: in vivo
[8] = Bioavailability in Lewis rat at 1 mg/kg, iv; assay type: ADME, organism-based; details: in vivo
[9] = Clearance in Beagle dog at 1 mg/kg, iv; assay type: ADME, organism-based, Canis lupus familiaris; design: dose 1 mg/kg, route intravenous; details: in vivo
[10] = Half life in Beagle dog at 1 mg/kg, iv; assay type: ADME, organism-based, Canis lupus familiaris; design: dose 1 mg/kg, route intravenous; details: in vivo
[11] = Bioavailability in Beagle dog at 1 mg/kg, iv; assay type: ADME, organism-based, Canis lupus familiaris; details: in vivo
[12] = AUC in Beagle dog at 1 mg/kg, iv; assay type: ADME, organism-based, Canis lupus familiaris; design: dose 1 mg/kg, route intravenous; details: plasma
[13] = Volume of distribution at steady state in Beagle dog at 1 mg/kg, iv; assay type: ADME, organism-based, Canis lupus familiaris; design: dose 1 mg/kg, route intravenous; details: in vivo, read-out: Vdss
[14] = Bioavailability in Lewis rat at 5 mg/kg, iv; assay type: ADME, organism-based; details: in vivo
[15] = molecular target: Receptor tyrosine-protein kinase erbB-2 (Homo sapiens, UniProt P04626); assay: Inhibition of ERBB2
Angiopoietin-1 receptor = Angiopoietin-1 receptor (Homo sapiens, UniProt Q02763); assay: Inhibition of TIE2
[16] = AUC in Lewis rat at 5 mg/kg, iv; assay type: ADME, organism-based; design: dose 5 mg/kg, route intravenous; details: plasma
[17] = molecular target: Cyclin-dependent kinase 2 (Homo sapiens, UniProt P24941); assay: Inhibition of CDK2/CyclinA
[18] = molecular target: RAC-gamma serine/threonine-protein kinase (Homo sapiens, UniProt Q9Y243); assay: Inhibition of AKT3
[19] = molecular target: Glycogen synthase kinase-3 beta (Homo sapiens, UniProt P49841); assay: Inhibition of GSK3-beta
[20] = Volume of distribution at steady state in Lewis rat at 5 mg/kg, iv; assay type: ADME, organism-based; design: dose 5 mg/kg, route intravenous; details: in vivo, read-out: Vdss
[21] = molecular target: Receptor tyrosine-protein kinase erbB-4 (Homo sapiens, UniProt Q15303); assay: Inhibition of ERBB4
[22] = Clearance in Lewis rat at 5 mg/kg, iv; assay type: ADME, organism-based; design: dose 5 mg/kg, route intravenous; details: in vivo
[23] = Half life in Lewis rat at 5 mg/kg, iv; assay type: ADME, organism-based; design: dose 5 mg/kg, route intravenous; details: in vivo
[24] = molecular target: [Pyruvate dehydrogenase (acetyl-transferring)] kinase isozyme 4, mitochondrial (Homo sapiens, UniProt Q16654); assay: Inhibition of PDHK4
Mus musculus = assay: Inhibition of LPS-induced TNF production in mouse at 30 mg/kg, po; assay type: functional
[25] = molecular target: Vascular endothelial growth factor receptor 2 (Homo sapiens, UniProt P35968); assay: Inhibition of VEGFR2
[26] = molecular target: Macrophage colony-stimulating factor 1 receptor (Homo sapiens, UniProt P07333); assay: Inhibition of C-FMS
PBMC = assay: Inhibition of LPS-induced TNF release in human PBMC; assay type: functional, cell-based

Chain of Mitogen-activated protein kinase 14 (Q16539 whole entry, the tested form may be a part): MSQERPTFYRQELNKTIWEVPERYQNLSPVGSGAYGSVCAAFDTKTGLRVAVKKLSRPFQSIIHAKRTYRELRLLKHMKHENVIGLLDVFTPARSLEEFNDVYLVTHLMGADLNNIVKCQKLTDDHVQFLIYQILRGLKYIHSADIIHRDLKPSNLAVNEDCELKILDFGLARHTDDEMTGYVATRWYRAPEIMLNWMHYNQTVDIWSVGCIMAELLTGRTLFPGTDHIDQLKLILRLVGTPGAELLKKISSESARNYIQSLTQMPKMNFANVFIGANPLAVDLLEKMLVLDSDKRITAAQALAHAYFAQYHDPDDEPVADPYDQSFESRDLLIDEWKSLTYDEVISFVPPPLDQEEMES
Chain of RAC-gamma serine/threonine-protein kinase (Q9Y243 whole entry): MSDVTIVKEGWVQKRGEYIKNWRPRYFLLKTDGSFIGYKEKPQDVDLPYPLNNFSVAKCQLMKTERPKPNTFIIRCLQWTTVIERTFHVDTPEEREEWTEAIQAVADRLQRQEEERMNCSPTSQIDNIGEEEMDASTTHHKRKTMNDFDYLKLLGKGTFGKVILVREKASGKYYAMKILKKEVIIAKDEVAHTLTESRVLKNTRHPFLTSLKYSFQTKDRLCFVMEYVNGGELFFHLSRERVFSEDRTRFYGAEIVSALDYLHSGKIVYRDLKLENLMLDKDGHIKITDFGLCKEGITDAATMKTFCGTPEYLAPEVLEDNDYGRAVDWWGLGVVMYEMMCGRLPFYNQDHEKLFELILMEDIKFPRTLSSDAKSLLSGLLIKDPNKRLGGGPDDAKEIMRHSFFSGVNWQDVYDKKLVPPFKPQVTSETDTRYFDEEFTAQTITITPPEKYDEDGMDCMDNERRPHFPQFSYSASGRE
Chain of Angiopoietin-1 receptor (Q02763 whole entry): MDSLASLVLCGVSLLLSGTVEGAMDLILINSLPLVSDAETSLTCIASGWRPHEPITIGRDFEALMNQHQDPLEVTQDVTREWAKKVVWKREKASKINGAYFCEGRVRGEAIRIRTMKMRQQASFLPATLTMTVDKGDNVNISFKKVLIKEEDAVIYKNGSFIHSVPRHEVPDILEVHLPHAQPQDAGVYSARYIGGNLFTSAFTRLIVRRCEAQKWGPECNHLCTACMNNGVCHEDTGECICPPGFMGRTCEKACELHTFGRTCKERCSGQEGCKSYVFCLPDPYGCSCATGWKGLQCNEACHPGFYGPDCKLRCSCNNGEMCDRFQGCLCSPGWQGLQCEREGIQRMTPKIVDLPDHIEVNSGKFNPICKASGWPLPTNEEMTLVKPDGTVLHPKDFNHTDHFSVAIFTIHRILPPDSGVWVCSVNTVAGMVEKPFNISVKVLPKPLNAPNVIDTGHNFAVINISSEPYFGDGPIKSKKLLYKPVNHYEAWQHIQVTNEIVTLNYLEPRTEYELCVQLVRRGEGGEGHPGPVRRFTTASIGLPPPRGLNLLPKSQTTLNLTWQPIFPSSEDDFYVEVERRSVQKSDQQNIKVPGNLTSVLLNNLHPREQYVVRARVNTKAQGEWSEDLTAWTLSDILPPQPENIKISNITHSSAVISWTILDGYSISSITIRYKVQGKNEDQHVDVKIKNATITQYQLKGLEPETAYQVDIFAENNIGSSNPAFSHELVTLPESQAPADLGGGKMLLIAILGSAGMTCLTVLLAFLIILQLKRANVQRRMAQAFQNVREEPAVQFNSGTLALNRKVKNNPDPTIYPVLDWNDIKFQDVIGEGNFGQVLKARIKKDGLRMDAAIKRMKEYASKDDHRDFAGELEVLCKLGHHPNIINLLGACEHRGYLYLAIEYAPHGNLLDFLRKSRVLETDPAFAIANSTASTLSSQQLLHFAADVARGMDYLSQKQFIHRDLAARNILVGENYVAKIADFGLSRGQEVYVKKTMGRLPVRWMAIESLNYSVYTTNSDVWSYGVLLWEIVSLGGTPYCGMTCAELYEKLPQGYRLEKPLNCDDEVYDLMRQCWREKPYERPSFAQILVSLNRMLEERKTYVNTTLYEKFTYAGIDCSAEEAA
Chain of Vascular endothelial growth factor receptor 2 (P35968 whole entry): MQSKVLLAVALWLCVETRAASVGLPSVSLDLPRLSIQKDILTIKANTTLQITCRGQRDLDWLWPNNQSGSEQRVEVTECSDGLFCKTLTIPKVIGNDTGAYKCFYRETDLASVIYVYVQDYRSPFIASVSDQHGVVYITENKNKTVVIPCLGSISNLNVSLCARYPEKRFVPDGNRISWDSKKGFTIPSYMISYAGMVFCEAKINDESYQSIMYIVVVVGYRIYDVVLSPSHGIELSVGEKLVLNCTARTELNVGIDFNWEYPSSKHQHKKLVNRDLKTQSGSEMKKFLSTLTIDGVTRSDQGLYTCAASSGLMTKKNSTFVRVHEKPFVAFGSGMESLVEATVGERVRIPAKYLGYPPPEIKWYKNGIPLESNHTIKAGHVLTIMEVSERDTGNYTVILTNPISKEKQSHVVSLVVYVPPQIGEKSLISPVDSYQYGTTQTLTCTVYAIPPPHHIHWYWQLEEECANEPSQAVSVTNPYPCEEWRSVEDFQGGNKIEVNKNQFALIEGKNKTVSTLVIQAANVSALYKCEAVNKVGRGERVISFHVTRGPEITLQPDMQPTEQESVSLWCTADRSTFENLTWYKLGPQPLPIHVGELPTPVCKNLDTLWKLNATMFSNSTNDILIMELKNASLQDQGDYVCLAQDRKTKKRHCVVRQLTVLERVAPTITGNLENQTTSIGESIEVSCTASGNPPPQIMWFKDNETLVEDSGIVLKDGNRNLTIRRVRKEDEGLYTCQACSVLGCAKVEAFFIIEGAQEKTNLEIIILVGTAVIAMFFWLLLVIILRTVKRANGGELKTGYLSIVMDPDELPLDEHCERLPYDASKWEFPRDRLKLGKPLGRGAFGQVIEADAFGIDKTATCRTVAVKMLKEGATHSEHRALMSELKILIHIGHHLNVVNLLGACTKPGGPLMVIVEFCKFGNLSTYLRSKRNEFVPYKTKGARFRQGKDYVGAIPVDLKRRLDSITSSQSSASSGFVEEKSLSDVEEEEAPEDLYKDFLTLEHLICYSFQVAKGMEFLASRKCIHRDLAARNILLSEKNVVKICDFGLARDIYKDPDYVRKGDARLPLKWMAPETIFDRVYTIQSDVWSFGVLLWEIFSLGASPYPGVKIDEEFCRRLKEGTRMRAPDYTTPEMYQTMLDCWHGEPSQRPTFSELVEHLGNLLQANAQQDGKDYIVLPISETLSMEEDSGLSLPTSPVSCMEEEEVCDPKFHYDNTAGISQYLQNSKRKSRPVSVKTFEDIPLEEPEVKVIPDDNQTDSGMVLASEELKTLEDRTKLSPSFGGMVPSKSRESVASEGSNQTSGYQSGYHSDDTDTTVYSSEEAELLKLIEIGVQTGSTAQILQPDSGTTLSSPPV
Chain of Receptor tyrosine-protein kinase erbB-4 (Q15303 whole entry): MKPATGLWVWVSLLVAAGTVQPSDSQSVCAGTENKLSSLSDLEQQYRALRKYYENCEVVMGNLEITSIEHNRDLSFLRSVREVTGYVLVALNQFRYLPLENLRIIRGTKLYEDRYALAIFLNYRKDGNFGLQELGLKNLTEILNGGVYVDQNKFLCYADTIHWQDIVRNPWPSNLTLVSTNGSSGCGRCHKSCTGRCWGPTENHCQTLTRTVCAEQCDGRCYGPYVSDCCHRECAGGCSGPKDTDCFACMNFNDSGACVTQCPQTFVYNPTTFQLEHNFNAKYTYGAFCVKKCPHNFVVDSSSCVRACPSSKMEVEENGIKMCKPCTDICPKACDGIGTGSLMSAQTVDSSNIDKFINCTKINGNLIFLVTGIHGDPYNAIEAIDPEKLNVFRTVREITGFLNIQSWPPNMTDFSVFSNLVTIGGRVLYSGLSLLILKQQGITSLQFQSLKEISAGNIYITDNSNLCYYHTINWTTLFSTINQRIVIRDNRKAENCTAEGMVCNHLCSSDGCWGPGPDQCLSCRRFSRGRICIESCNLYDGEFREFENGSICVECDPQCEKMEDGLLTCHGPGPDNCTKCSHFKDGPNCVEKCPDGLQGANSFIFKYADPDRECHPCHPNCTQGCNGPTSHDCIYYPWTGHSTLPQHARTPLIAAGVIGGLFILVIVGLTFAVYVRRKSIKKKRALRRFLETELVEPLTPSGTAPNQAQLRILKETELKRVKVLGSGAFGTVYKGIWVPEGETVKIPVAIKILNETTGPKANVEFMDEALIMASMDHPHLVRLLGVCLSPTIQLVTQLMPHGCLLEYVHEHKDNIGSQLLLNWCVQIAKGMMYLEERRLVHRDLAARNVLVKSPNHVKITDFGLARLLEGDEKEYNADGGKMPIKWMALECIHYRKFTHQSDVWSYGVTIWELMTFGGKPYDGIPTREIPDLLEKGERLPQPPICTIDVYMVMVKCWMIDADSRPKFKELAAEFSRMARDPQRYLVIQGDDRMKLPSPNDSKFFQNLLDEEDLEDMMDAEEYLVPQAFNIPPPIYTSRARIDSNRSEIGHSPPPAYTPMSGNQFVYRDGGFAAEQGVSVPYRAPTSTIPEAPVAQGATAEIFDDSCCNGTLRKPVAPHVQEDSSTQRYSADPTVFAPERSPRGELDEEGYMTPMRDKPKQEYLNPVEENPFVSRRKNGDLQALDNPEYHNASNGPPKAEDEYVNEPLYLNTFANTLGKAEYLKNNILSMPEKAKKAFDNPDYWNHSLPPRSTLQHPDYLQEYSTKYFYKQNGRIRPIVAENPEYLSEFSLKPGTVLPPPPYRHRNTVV
Chain of Glycogen synthase kinase-3 beta (P49841 whole entry): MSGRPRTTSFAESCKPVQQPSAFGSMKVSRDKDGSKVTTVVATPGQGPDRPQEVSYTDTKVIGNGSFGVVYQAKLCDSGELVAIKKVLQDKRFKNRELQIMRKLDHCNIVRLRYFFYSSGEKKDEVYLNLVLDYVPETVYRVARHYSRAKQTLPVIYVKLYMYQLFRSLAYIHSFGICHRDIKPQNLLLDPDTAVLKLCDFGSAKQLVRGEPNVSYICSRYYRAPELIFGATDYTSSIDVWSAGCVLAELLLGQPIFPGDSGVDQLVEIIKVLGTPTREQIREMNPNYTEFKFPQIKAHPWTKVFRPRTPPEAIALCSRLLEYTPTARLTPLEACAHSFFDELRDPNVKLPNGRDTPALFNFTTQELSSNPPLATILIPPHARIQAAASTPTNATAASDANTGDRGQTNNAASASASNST

- IC50 [1]: 280 nM
SMILES: Cc1cccn2nc(-c3ccc(F)cc3)c(-c3ccncc3)c12

- metabolised at 0.5 h [2]: 81%
- IC50 [1]: 150 nM
- metabolised at 0.5 h [3]: 99%
SMILES: Cc1ccc2c(-c3ccncc3)c(-c3ccc(F)cc3)nn2c1

- metabolised at 0.5 h [2]: 93%
- IC50 [1]: 150 nM
- metabolised at 0.5 h [3]: 43%
SMILES: Cc1cccc2c(-c3ccncc3)c(-c3ccc(F)cc3)nn12

- Vd [4]: 5.4 L/kg
- AUC [5]: 500 ng·h/mL
- metabolised at 0.5 h [2]: 0%
- IC50 [1]: 200 nM
- half-life [6]: 2.5 h
- clearance [7]: 34 mL/min/kg
- bioavailability [8]: 84%
- metabolised at 0.5 h [3]: 0%
SMILES: Fc1ccc(-c2nn3cc(C(F)(F)F)ccc3c2-c2ccncc2)cc1

- IC50 [1]: 140 nM
SMILES: N#Cc1ccc2c(-c3ccncc3)c(-c3ccc(F)cc3)nn2c1

- metabolised at 0.5 h [2]: 18%
- IC50 [1]: 170 nM
- metabolised at 0.5 h [3]: 8%
SMILES: Fc1ccc(-c2nn3c(OC4CCCC4)cccc3c2-c2ccncc2)cc1

- IC50 [1]: 150 nM
SMILES: Fc1ccc(-c2nn3cc(Cl)ccc3c2-c2ccncc2)cc1

- metabolised at 0.5 h [2]: 39%
- IC50 [1]: 240 nM
- metabolised at 0.5 h [3]: 21%
SMILES: Fc1ccc(-c2nn3cccc(F)c3c2-c2ccncc2)cc1

- Vd [4]: 5.4 L/kg
- AUC [5]: 500 ng·h/mL
- metabolised at 0.5 h [2]: 0%
- IC50 [1]: 70 nM
- clearance [9]: 17 mL/min/kg
- half-life [6]: 2.1 h
- clearance [7]: 40 mL/min/kg
- half-life [10]: 6.5 h
- bioavailability [11]: 32%
- AUC [12]: 1500 ng·h/mL
- Vd [13]: 8.2 L/kg
- bioavailability [8]: 72%
- metabolised at 0.5 h [3]: 0%
SMILES: Fc1ccc(-c2nn3c(OCC(F)(F)F)cccc3c2-c2ccncc2)cc1

- metabolised at 0.5 h [2]: 23%
- IC50 [1]: 160 nM
- metabolised at 0.5 h [3]: 1%
SMILES: Fc1ccc(-c2nn3cc(F)ccc3c2-c2ccncc2)cc1

- metabolised at 0.5 h [2]: 84%
- IC50 [1]: 150 nM
- metabolised at 0.5 h [3]: 37%
SMILES: Fc1ccc(-c2nn3c(Cl)cccc3c2-c2ccncc2)cc1

- IC50 [1]: 50 nM
SMILES: CCOc1cccc2c(-c3ccncc3)c(-c3ccc(F)cc3)nn12

- Vd [4]: 2 L/kg
- AUC [5]: 200 ng·h/mL
- IC50 [1]: 160 nM
- half-life [6]: 1.2 h
- clearance [7]: 83 mL/min/kg
- metabolised at 0.5 h [3]: 60%
SMILES: Cc1ccn2nc(-c3ccc(F)cc3)c(-c3ccncc3)c2c1

- metabolised at 0.5 h [2]: 81%
- bioavailability [14]: 50%
- IC50 [15]: > 10000 nM
- IC50 (Angiopoietin-1 receptor): > 10000 nM
- AUC [16]: 1700 ng·h/mL
- IC50 [1]: 120 nM
- IC50 [17]: > 10000 nM
- IC50 [18]: > 10000 nM
- IC50 [19]: 2200 nM
- Vd [20]: 3.2 L/kg
- IC50 [21]: > 10000 nM
- clearance [22]: 49 mL/min/kg
- clearance [9]: 34 mL/min/kg
- half-life [10]: 1.9 h
- bioavailability [11]: 18%
- half-life [23]: 1.2 h
- IC50 [24]: > 10000 nM
- IC50 [25]: > 10000 nM
- IC50 [26]: > 10000 nM
- AUC [12]: 500 ng·h/mL
- Vd [13]: 3.8 L/kg
- metabolised at 0.5 h [3]: 27%
SMILES: Fc1ccc(-c2nn3ccccc3c2-c2ccncc2)cc1 [GW434756X]
- inhibition in vivo at 30 mg/kg (Mus musculus): 65%
- IC50 (PBMC): 300 nM
